Experimental data reported in PMC5788574 (The Journal of comparative neurology, 2017).

Assays:
[1] = partial agonist; ref Niaura, Jones, & Kirkpatrick, 2006; cited from earlier work
hα2β2 nAChR = hα2β2 nAChR (Homo sapiens, UniProt P17787+Q15822); test: biochemical; assay type: binding
nAChR α2β4 = nAChR α2β4 (Homo sapiens, UniProt P30926+Q15822); test: biochemical; assay type: binding
hβ4 nAChR subtypes = assay type: binding, human; details: read-out: Affinity for hβ4 nAChR subtypes; range over α4β4, α3β4, α2β4
α4β2* nAChRs [2] = test: Human brain [18F]Nifene PET, distribution volume ratio; assay type: in vivo; details: for DVR ATR / DVR CB / DVR Frontal cortex / DVR LG / DVR OG / DVR Pit / DVR Red Nucleus / DVR SLF / DVR SN/VTA / DVR Thalamus: corpus callosum reference
Method in brief: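 Eight healthy volunteers (4 male, 4 female), 21–69 years. Bolus of about 185 MBq radiotracer, then 90 min dynamic 3-D acquisition on an HR+ scanner. Frames were […], reconstructed by filtered back projection with a 4 mm Gaussian filter. FreeSurfer regions came from coregistered 3 T MRI. Parametric DVR images were made by MRTM2 with corpus callosum as reference.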

[3] = Tolerability of [18F]Nifene in human PET subjects; assay type: in vivo; details: 185 MBq, <0.10 μg per injection
Method in brief: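 Healthy volunteers aged 21–69 (4 male, 4 female) studied under an FDA investigational new drug application. Each received a bolus of about 185 MBq radiotracer in sterile saline. Vital signs and laboratory results were assessed for adverse or clinically detectable pharmacologic effects.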

α4β2* nAChRs [4] = test: Mouse brain [18F]Nifene PET/CT; assay type: in vivo; details: mouse PET
Method in brief: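 BALB/c mice (25–30 g) were induced with 4% isoflurane and kept on 2% during the scan. A bolus of about 9.25 MBq radiotracer was followed by dynamic acquisition for up to 120 min, then CT for attenuation correction. Images were coregistered to an MRI mouse template. Time-activity curves came from atlas-guided VOIs without partial volume correction. Logan noninvasive DVR, with BPND = DVR−1.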

α4β2* nAChRs [5] = test: Rat brain [18F]Nifene PET/CT; assay type: in vivo; details: rat PET
Method in brief: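 Sprague-Dawley rats (250–400 g) were induced with 4% isoflurane and kept on 2.5% during the scan. A bolus of about 24 MBq radiotracer was followed by dynamic acquisition for up to 120 min, then CT for attenuation correction. Images were normalized to stereotaxic space via an MRI rat template. Time-activity curves came from atlas-guided VOIs without partial volume correction. Logan noninvasive DVR, with BPND = DVR−1.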

α4β2* nAChRs [6] = test: Rhesus monkey brain [18F]Nifene PET; assay type: in vivo, rhesus monkey (Macaca mulatta)
Method in brief: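 Rhesus monkeys (8–10 kg) had ketamine/xylazine IM, or ketamine/atropine IM plus 1–2% isoflurane. A bolus of about 48–111 MBq radiotracer was followed by at least 120 min acquisition on an HR+ or microPET scanner. Data were binned into 23 frames and reconstructed by filtered back projection. Circular ROIs on cerebellum, thalamus, lateral geniculate and cortex gave time-activity curves and BPND.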

α4β2* nAChRs [7] = test: [18F]Nifene PET across species; assay type: in vivo; details: all species (mice, rats, monkeys, and humans)
[8] = after intravenous administration; ref Kant et al., 2011; cited from earlier work
[9] = human PET, females Avg±SD (4 subjects)
[10] = human PET, males Avg±SD (4 subjects)
[11] = human PET, males Avg±SD (4 subjects), listed as 18F-Nifene

Sequence of nAChR α2β4 (Q15822 27-529): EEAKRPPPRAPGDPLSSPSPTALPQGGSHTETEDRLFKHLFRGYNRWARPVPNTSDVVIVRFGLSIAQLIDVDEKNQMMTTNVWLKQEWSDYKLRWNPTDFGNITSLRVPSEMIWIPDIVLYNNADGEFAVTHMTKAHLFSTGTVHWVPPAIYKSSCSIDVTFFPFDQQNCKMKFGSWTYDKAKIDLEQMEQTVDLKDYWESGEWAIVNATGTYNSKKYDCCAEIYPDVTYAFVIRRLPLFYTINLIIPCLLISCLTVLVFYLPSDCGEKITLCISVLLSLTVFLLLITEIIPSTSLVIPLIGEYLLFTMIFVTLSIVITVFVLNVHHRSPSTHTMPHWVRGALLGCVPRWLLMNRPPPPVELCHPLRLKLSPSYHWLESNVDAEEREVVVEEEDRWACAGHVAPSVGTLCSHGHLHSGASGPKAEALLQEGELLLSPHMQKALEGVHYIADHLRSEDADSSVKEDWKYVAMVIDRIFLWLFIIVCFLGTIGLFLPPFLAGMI
Sequence of nAChR α2β4 (P30926 22-498): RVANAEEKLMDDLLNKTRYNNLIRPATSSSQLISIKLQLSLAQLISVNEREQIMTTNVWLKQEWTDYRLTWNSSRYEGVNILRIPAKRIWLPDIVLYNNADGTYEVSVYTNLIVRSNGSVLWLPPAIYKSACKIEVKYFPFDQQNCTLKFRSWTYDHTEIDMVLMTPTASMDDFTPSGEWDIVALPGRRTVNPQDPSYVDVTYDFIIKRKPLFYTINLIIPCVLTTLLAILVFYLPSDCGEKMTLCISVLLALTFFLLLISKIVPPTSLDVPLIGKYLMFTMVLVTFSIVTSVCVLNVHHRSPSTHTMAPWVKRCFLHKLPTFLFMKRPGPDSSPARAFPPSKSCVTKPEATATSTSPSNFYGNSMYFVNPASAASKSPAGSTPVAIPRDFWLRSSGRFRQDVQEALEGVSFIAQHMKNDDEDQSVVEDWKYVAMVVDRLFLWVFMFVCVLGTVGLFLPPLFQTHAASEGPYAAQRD
Sequence of hα2β2 nAChR (Q15822 27-529): as the sequence (Q15822 27-529) above
Sequence of hα2β2 nAChR (P17787 26-502): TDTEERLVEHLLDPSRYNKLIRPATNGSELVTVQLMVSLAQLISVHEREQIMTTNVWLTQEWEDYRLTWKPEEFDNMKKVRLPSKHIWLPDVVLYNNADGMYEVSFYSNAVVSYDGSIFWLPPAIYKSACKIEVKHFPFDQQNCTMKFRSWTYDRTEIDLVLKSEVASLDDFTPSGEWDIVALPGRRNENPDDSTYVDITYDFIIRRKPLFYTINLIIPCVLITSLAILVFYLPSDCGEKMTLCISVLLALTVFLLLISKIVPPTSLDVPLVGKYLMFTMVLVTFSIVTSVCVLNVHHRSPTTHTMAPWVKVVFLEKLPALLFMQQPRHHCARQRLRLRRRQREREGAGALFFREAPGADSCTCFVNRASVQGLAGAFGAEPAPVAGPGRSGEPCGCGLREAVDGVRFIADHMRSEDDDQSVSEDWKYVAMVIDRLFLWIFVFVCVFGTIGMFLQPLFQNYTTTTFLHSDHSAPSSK

For `c1cnc2cc3c(cc2n1)[C@@H]1CNC[C@H]3C1` [varen-cline], which “in vivo efficacy compared to nicotine” value [1] is on record?
Its value is 30–60%.

For `CN1CCC[C@H]1c1cccnc1` [Nicotine, reference compound], which Ki (hα2β2 nAChR) is on record?
Its Ki is 3.64 nM.

What about the Ki (nAChR α2β4) of the same compound?
The Ki was 82.7 nM.

And the Ki (hβ4 nAChR subtypes)?
Its Ki is 27 to 219 nM.

For `[18F]c1ncccc1OC[C@@H]1C=CCN1` [[^18F]Nifene, 2-[18F]fluoro-3-[2-((S)-3-pyrrolinyl)methoxy]pyridine], which Binding in habenula (α4β2* nAChRs [2]; human PET) is on record?
The Binding in habenula was “low levels”.

And the “Ratio of thalamus to corpus callosum” value (α4β2* nAChRs [2]; human PET)?
Its value is 2.6.

And the “DVR, anterior thalamic radiation (white matter)” value (α4β2* nAChRs [2]; human PET, all subjects)?
Its value is ~ 1.6.

And the “DVR, red nucleus” value (α4β2* nAChRs [2]; human PET, all subjects)?
The value was 1.6–1.7.

And the “DVR, superior longitudinal fasciculus” value (α4β2* nAChRs [2]; human PET, all subjects)?
The value was ~ 1.5.

What about the “DVR ATR” value (α4β2* nAChRs [2]; [9]) of the same compound?
Its value is 1.67.

And the “DVR CB” value (α4β2* nAChRs [2]; [9])?
Its value is 1.54 ± 0.25.

What about the “DVR Frontal cortex” value (α4β2* nAChRs [2]; [9]) of the same compound?
Its value is 1.38 ± 0.15.

And the “DVR LG” value (α4β2* nAChRs [2]; [9])?
The value was 2.46 ± 0.07.

And the “DVR OG” value (α4β2* nAChRs [2]; [9])?
Its value is 1.41.

And the “DVR Pit” value (α4β2* nAChRs [2]; [9])?
The value was 1.57.

And the “DVR Red Nucleus” value (α4β2* nAChRs [2]; [9])?
Its value is 1.73.

And the “DVR SLF” value (α4β2* nAChRs [2]; [9])?
The value was 1.55.

And the “DVR SN/VTA” value (α4β2* nAChRs [2]; [9])?
The value was 1.75 ± 0.09.

And the “DVR Thalamus” value (α4β2* nAChRs [2]; [9])?
The value was 2.58 ± 0.11.

And the “DVR ATR” value (α4β2* nAChRs [2]; [10])?
Its value is 1.58.

And the “DVR CB” value (α4β2* nAChRs [2]; [10])?
The value was 1.42 ± 0.18.

What about the “DVR Frontal cortex” value (α4β2* nAChRs [2]; [10]) of the same compound?
The value was 1.31 ± 0.11.

What about the “DVR LG” value (α4β2* nAChRs [2]; [10]) of the same compound?
The value was 2.17 ± 0.08.

And the “DVR OG” value (α4β2* nAChRs [2]; [10])?
The value was 1.31.

What about the “DVR Pit” value (α4β2* nAChRs [2]; [10]) of the same compound?
The value was 1.45.

What about the “DVR Red Nucleus” value (α4β2* nAChRs [2]; [10]) of the same compound?
Its value is 1.56.

What about the “DVR SLF” value (α4β2* nAChRs [2]; [10]) of the same compound?
Its value is 1.38.

And the “DVR SN/VTA” value (α4β2* nAChRs [2]; [10])?
The value was 1.60 ± 0.08.

What about the “DVR Thalamus” value (α4β2* nAChRs [2]; [10]) of the same compound?
Its value is 2.24 ± 0.10.

What about the “DVR ATR” value (α4β2* nAChRs [2]; [11]) of the same compound?
Its value is 1.58 ± 0.13.

And the “DVR OG” value (α4β2* nAChRs [2]; [11])?
Its value is 1.31 ± 0.12.

And the “DVR Pit” value (α4β2* nAChRs [2]; [11])?
The value was 1.45 ± 0.22.

What about the “DVR Red Nucleus” value (α4β2* nAChRs [2]; [11]) of the same compound?
Its value is 1.56 ± 0.13.

What about the “DVR SLF” value (α4β2* nAChRs [2]; [11]) of the same compound?
Its value is 1.38 ± 0.15.

And the “DVR ATR” value (α4β2* nAChRs [2]; human one PET)?
Its value is 1.68.

What about the “DVR CB” value (α4β2* nAChRs [2]; human one PET) of the same compound?
Its value is 1.40.

What about the “DVR Frontal cortex” value (α4β2* nAChRs [2]; human one PET) of the same compound?
The value was 1.29.

What about the “DVR LG” value (α4β2* nAChRs [2]; human one PET) of the same compound?
The value was 2.17.

And the “DVR OG” value (α4β2* nAChRs [2]; human one PET)?
Its value is 1.41.

What about the “DVR Pit” value (α4β2* nAChRs [2]; human one PET) of the same compound?
Its value is 1.62.

And the “DVR Red Nucleus” value (α4β2* nAChRs [2]; human one PET)?
The value was 1.64.

What about the “DVR SLF” value (α4β2* nAChRs [2]; human one PET) of the same compound?
Its value is 1.55.

And the “DVR SN/VTA” value (α4β2* nAChRs [2]; human one PET)?
The value was 1.53.

And the “DVR Thalamus” value (α4β2* nAChRs [2]; human one PET)?
Its value is 2.25.

What about the “DVR ATR” value (α4β2* nAChRs [2]; human seven PET) of the same compound?
The value was 1.45.

What about the “DVR CB” value (α4β2* nAChRs [2]; human seven PET) of the same compound?
The value was 1.50.

And the “DVR Frontal cortex” value (α4β2* nAChRs [2]; human seven PET)?
Its value is 1.34.

What about the “DVR LG” value (α4β2* nAChRs [2]; human seven PET) of the same compound?
Its value is 2.17.

What about the “DVR OG” value (α4β2* nAChRs [2]; human seven PET) of the same compound?
The value was 1.33.

And the “DVR Pit” value (α4β2* nAChRs [2]; human seven PET)?
The value was 1.63.

What about the “DVR Red Nucleus” value (α4β2* nAChRs [2]; human seven PET) of the same compound?
The value was 1.37.

And the “DVR SLF” value (α4β2* nAChRs [2]; human seven PET)?
The value was 1.18.

And the “DVR SN/VTA” value (α4β2* nAChRs [2]; human seven PET)?
Its value is 1.68.

And the “DVR Thalamus” value (α4β2* nAChRs [2]; human seven PET)?
The value was 2.13.

What about the “DVR ATR” value (α4β2* nAChRs [2]; human three PET) of the same compound?
Its value is 1.47.

What about the “DVR CB” value (α4β2* nAChRs [2]; human three PET) of the same compound?
Its value is 1.18.

What about the “DVR Frontal cortex” value (α4β2* nAChRs [2]; human three PET) of the same compound?
The value was 1.17.

And the “DVR LG” value (α4β2* nAChRs [2]; human three PET)?
Its value is 2.08.

And the “DVR OG” value (α4β2* nAChRs [2]; human three PET)?
Its value is 1.14.

And the “DVR Pit” value (α4β2* nAChRs [2]; human three PET)?
Its value is 1.17.

What about the “DVR Red Nucleus” value (α4β2* nAChRs [2]; human three PET) of the same compound?
Its value is 1.56.

What about the “DVR SLF” value (α4β2* nAChRs [2]; human three PET) of the same compound?
Its value is 1.36.

And the “DVR SN/VTA” value (α4β2* nAChRs [2]; human three PET)?
Its value is 1.55.

And the “DVR Thalamus” value (α4β2* nAChRs [2]; human three PET)?
Its value is 2.22.

And the “DVR ATR” value (α4β2* nAChRs [2]; human two PET)?
Its value is 1.69.

What about the “DVR CB” value (α4β2* nAChRs [2]; human two PET) of the same compound?
Its value is 1.61.

And the “DVR Frontal cortex” value (α4β2* nAChRs [2]; human two PET)?
Its value is 1.44.

What about the “DVR LG” value (α4β2* nAChRs [2]; human two PET) of the same compound?
The value was 2.26.

What about the “DVR OG” value (α4β2* nAChRs [2]; human two PET) of the same compound?
The value was 1.35.

What about the “DVR Pit” value (α4β2* nAChRs [2]; human two PET) of the same compound?
The value was 1.36.

And the “DVR Red Nucleus” value (α4β2* nAChRs [2]; human two PET)?
Its value is 1.67.

And the “DVR SLF” value (α4β2* nAChRs [2]; human two PET)?
Its value is 1.43.

And the “DVR SN/VTA” value (α4β2* nAChRs [2]; human two PET)?
Its value is 1.66.

What about the “DVR Thalamus” value (α4β2* nAChRs [2]; human two PET) of the same compound?
Its value is 2.37.

And the “Tolerability in human subjects” value [3]?
Its value is “well tolerated in all the human subjects with no adverse side effects”.

What about the “Tolerability in human subjects” value ([3]; listed as [^18F] Nifene) of the same compound?
Its value is “well tolerated with no adverse effects”.

What about the “Ratio of thalamus to cerebellum” value (α4β2* nAChRs [4]) of the same compound?
Its value is 2.

And the “Ratio of thalamus to cerebellum” value (α4β2* nAChRs [5])?
The value was 3.1.

What about the “Ratio of thalamus to cerebellum” value (α4β2* nAChRs [6]) of the same compound?
Its value is 3.2.

And the “Thalamus reference region ratio” value (α4β2* nAChRs [7])?
The value was over 2.

And the “Radioactive components in rat brain” value [8]?
Its value is “the only radioactive component”.
